This assay relates to Staphylococcus aureus. Kind of assay: Antimicrobial activity against methicillin-sensitive Staphylococcus aureus ATCC 6538 at 100 ug after 20 hrs by agar plate diffusion assay. The class given is functional, organism-based. An outline of the steps: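 Agar disk diffusion. Cells were grown on Mueller-Hinton agar at 37 °C for 24 h, resuspended in Mueller-Hinton broth to 108 CFU/mL and incubated again. They were then diluted to 105 CFU/mL and used to inoculate Mueller-Hinton agar plates. 6 mm disks loaded with 100 µg compound were placed on the plates and incubated 20 h at 37 °C. Inhibition zones >10 mm were scored positive.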

Calls of active or inactive are those of the source. No cut-off for these calls is given here.

Turning to `COc1cc(-c2c(O)c(C=O)cc3cc(OC)c(O)cc23)ccc1O`, the outcome was inactive. In the case of `COc1cc(C[C@@H](CO)[C@H](CO)Cc2ccc(O)c(OC)c2)ccc1O`, the outcome was inactive. Regarding `COc1cc2cc3c(c(-c4ccc(OC)c(OC)c4)c2cc1O)COC3=O`, the outcome was inactive. As for `COc1ccc(-c2c(O)c(C=O)cc3ccc(O)c(OC)c23)cc1OC`, the entry is “inactive”; as for `COc1ccc(-c2c3c(cc4ccc(O)c(OC)c24)C(=O)OC3)cc1OC`, “inactive”.

Values taken from ChEMBL document CHEMBL1150832, “Phenylnaphthalene compounds from the subterranean part of Vitex rotundifolia and their antibacterial activity against methicillin-resistant Staphylococcus aureus” (2001).
